# Reference: ChEMBL document CHEMBL5724801, “EUbOPEN Chemogenomics Library - Multiplex” (2024)
# Where “and” joins values, the source holds several entries; their conditions need not be identical. Identical values can stand only once.
# Tested on: HEK-293T
# Assay: Multiplex assay against HEK293T
# Format: toxicity, cell-based
# Conditions: human
# Method in brief: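 Per cents of healthy-nucleus cells form the tubulin, mitochondrial-mass and membrane-permeability phenotype values. Live cells were stained at seeding with Hoechst33342, BioTracker Green Microtubule Cytoskeleton Dye, MitoTracker Red and Annexin V Alexa Fluor 680. After compound addition they were imaged on a CQ1 microscope at 37°C and 5% CO2, and CellPathfinder machine-learning gating split them into Hoechst high-intensity objects or normal cells, normal cells into healthy, pyknosed or fragmented nuclei, and pyknosed cells into mitotic or apoptotic.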
# [1] = 12 h, 1 µM, compound concentration 1 uM
# [2] = 12 h, 10 µM, compound concentration 10 uM
# [3] = 24 h, 1 µM, compound concentration 1 uM
# [4] = 24 h, 10 µM, compound concentration 10 uM
# [5] = 48 h, 1 µM, compound concentration 1 uM
# [6] = 48 h, 10 µM, compound concentration 10 uM
structure (smiles),measurement,setting,value
CC(C)(C)c1cc(NC(=O)Nc2ccc(-c3cn4c(n3)sc3cc(OCCN5CCOCC5)ccc34)cc2)no1 [QUIZARTINIB],Population Apoptotic (%),[1],27% and 34%
same,Population Fragmented Nuclei (%),[1],5%
same,Population Healthy Nuclei (%),[1],83% and 80%
same,Population Hoechst High Intensity Objects (%),[1],10% and 6%
same,Population Membrane Permeable-Phenotype (%),[1],0%
same,Population Mitochondria Different-Phenotype (%),[1],40% and 58%
same,Population Mitotic Cells (%),[1],72% and 65%
same,Population Normal (%),[1],89% and 93%
same,Population Pyknosed Nuclei (%),[1],11% and 14%
same,Population Tubulin-Different-Phenotype (%),[1],35% and 26%
same,Total Cell Count,[1],377 and 345
same,Population Apoptotic (%),[2],53% and 73%
same,Population Fragmented Nuclei (%),[2],7%
same,Population Healthy Nuclei (%),[2],71%
same,Population Hoechst High Intensity Objects (%),[2],23% and 12%
same,Population Membrane Permeable-Phenotype (%),[2],0%
same,Population Mitochondria Different-Phenotype (%),[2],78% and 81%
same,Population Mitotic Cells (%),[2],46% and 26%
same,Population Normal (%),[2],76% and 87%
same,Population Pyknosed Nuclei (%),[2],21%
same,Population Tubulin-Different-Phenotype (%),[2],68% and 63%
same,Total Cell Count,[2],324 and 293
same,Population Apoptotic (%),[3],41% and 38%
same,Population Fragmented Nuclei (%),[3],7% and 5%
same,Population Healthy Nuclei (%),[3],84%
same,Population Hoechst High Intensity Objects (%),[3],6% and 4%
same,Population Membrane Permeable-Phenotype (%),[3],0%
same,Population Mitochondria Different-Phenotype (%),[3],26% and 40%
same,Population Mitotic Cells (%),[3],58% and 61%
same,Population Normal (%),[3],93% and 95%
same,Population Pyknosed Nuclei (%),[3],7% and 10%
same,Population Tubulin-Different-Phenotype (%),[3],21% and 17%
same,Total Cell Count,[3],491 and 440
same,Population Apoptotic (%),[4],62% and 69%
same,Population Fragmented Nuclei (%),[4],8% and 9%
same,Population Healthy Nuclei (%),[4],79% and 78%
same,Population Hoechst High Intensity Objects (%),[4],16% and 9%
same,Population Membrane Permeable-Phenotype (%),[4],0%
same,Population Mitochondria Different-Phenotype (%),[4],63% and 75%
same,Population Mitotic Cells (%),[4],37% and 30%
same,Population Normal (%),[4],83% and 90%
same,Population Pyknosed Nuclei (%),[4],12% and 11%
same,Population Tubulin-Different-Phenotype (%),[4],57% and 50%
same,Total Cell Count,[4],413 and 321
same,Population Apoptotic (%),[5],21%
same,Population Fragmented Nuclei (%),[5],12% and 10%
same,Population Healthy Nuclei (%),[5],80% and 82%
same,Population Hoechst High Intensity Objects (%),[5],3% and 2%
same,Population Membrane Permeable-Phenotype (%),[5],2% and 0%
same,Population Mitochondria Different-Phenotype (%),[5],11% and 24%
same,Population Mitotic Cells (%),[5],78%
same,Population Normal (%),[5],96% and 97%
same,Population Pyknosed Nuclei (%),[5],6%
same,Population Tubulin-Different-Phenotype (%),[5],15% and 18%
same,Total Cell Count,[5],851 and 566
same,Population Apoptotic (%),[6],57% and 58%
same,Population Fragmented Nuclei (%),[6],9% and 11%
same,Population Healthy Nuclei (%),[6],77% and 73%
same,Population Hoechst High Intensity Objects (%),[6],9% and 12%
same,Population Membrane Permeable-Phenotype (%),[6],1% and 0%
same,Population Mitochondria Different-Phenotype (%),[6],40% and 59%
same,Population Mitotic Cells (%),[6],42% and 41%
same,Population Normal (%),[6],90% and 87%
same,Population Pyknosed Nuclei (%),[6],12% and 14%
same,Population Tubulin-Different-Phenotype (%),[6],35% and 37%
same,Total Cell Count,[6],583 and 392
Cc1ccc(/C(=C\CN2CCCC2)c2ccccn2)cc1 [TRIPROLIDINE],Population Apoptotic (%),[1],34% and 50%
same,Population Fragmented Nuclei (%),[1],6% and 3%
same,Population Healthy Nuclei (%),[1],83% and 84%
same,Population Hoechst High Intensity Objects (%),[1],7% and 5%
same,Population Membrane Permeable-Phenotype (%),[1],0%
same,Population Mitochondria Different-Phenotype (%),[1],45% and 55%
same,Population Mitotic Cells (%),[1],65% and 50%
same,Population Normal (%),[1],92% and 94%
same,Population Pyknosed Nuclei (%),[1],9% and 11%
same,Population Tubulin-Different-Phenotype (%),[1],24% and 17%
same,Total Cell Count,[1],424 and 446
same,Population Apoptotic (%),[2],44%
same,Population Fragmented Nuclei (%),[2],10% and 6%
same,Population Healthy Nuclei (%),[2],72% and 77%
same,Population Hoechst High Intensity Objects (%),[2],15% and 8%
same,Population Membrane Permeable-Phenotype (%),[2],0%
same,Population Mitochondria Different-Phenotype (%),[2],67% and 74%
same,Population Mitotic Cells (%),[2],56%
same,Population Normal (%),[2],84% and 91%
same,Population Pyknosed Nuclei (%),[2],16% and 15%
same,Population Tubulin-Different-Phenotype (%),[2],53% and 45%
same,Total Cell Count,[2],368 and 344
same,Population Apoptotic (%),[3],30%
same,Population Fragmented Nuclei (%),[3],10% and 9%
same,Population Healthy Nuclei (%),[3],78% and 82%
same,Population Hoechst High Intensity Objects (%),[3],3% and 7%
same,Population Membrane Permeable-Phenotype (%),[3],0%
same,Population Mitochondria Different-Phenotype (%),[3],27% and 34%
same,Population Mitotic Cells (%),[3],70% and 69%
same,Population Normal (%),[3],96% and 92%
same,Population Pyknosed Nuclei (%),[3],10% and 7%
same,Population Tubulin-Different-Phenotype (%),[3],18% and 9%
same,Total Cell Count,[3],574 and 541
same,Population Apoptotic (%),[4],36% and 27%
same,Population Fragmented Nuclei (%),[4],8% and 9%
same,Population Healthy Nuclei (%),[4],78% and 80%
same,Population Hoechst High Intensity Objects (%),[4],9% and 4%
same,Population Membrane Permeable-Phenotype (%),[4],0%
same,Population Mitochondria Different-Phenotype (%),[4],55% and 54%
same,Population Mitotic Cells (%),[4],63% and 72%
same,Population Normal (%),[4],90% and 95%
same,Population Pyknosed Nuclei (%),[4],13% and 10%
same,Population Tubulin-Different-Phenotype (%),[4],43% and 26%
same,Total Cell Count,[4],490 and 464
same,Population Apoptotic (%),[5],16% and 37%
same,Population Fragmented Nuclei (%),[5],14% and 10%
same,Population Healthy Nuclei (%),[5],79% and 84%
same,Population Hoechst High Intensity Objects (%),[5],1% and 3%
same,Population Membrane Permeable-Phenotype (%),[5],2% and 1%
same,Population Mitochondria Different-Phenotype (%),[5],17% and 13%
same,Population Mitotic Cells (%),[5],83% and 62%
same,Population Normal (%),[5],98% and 96%
same,Population Pyknosed Nuclei (%),[5],6% and 4%
same,Population Tubulin-Different-Phenotype (%),[5],11% and 6%
same,Total Cell Count,[5],950 and 837
same,Population Apoptotic (%),[6],43% and 33%
same,Population Fragmented Nuclei (%),[6],16% and 13%
same,Population Healthy Nuclei (%),[6],74% and 78%
same,Population Hoechst High Intensity Objects (%),[6],6% and 4%
same,Population Membrane Permeable-Phenotype (%),[6],0% and 1%
same,Population Mitochondria Different-Phenotype (%),[6],46% and 43%
same,Population Mitotic Cells (%),[6],56% and 66%
same,Population Normal (%),[6],93% and 95%
same,Population Pyknosed Nuclei (%),[6],9% and 7%
same,Population Tubulin-Different-Phenotype (%),[6],29% and 25%
same,Total Cell Count,[6],674 and 644
